Screens (PubChem BioAssay)
Sampled rows, rich in hits. Any-hit rate of the full collection: about 2.6%.
SIAE primary = human SIAE inhibition, primary screen. AID 1053197. SIAE FP-Rh probe binding, fluorescence polarization. inhibition, % at 9.66 µM. hit rate 0.69% among 370,000. Q9HAT2;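 active = inhibition above a cutoff: mean of compounds within the control limits plus 3 SD of those, cut at about 17% in these data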;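 also: 0% = plate median of compound wells and 100% = probe without SIAE protein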
ABHD4 inh = ABHD4 (mouse) inhibition, primary FP screen | Q8VD66 | purified mABHD4, FP-Rh probe fluorescence polarization | inhibition, % at 8.92 µM | hit rate 0.54% among 370,000 | AID 720543;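 active = inhibition exceeding the mean over every tested compound plus 3 SD, cut at about 30% in these data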;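 also: 0% = plate median of compound wells and 100% = S159A mutant with DMSO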
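System: mouse ABHD4 enzyme, wild type / Medium: HEPES pH 7.0, NaCl, Pluronic buffer / Reagent: FP-Rh activity-based fluorescent probe / Control set: S159A mutant high control, sample median low control / Detection: fluorescence polarization with parallel and perpendicular emission, 525/598 nm / Schedule: 45 min + 60 min at 25 °C / Compound dosing: 8.92 µM, single dose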
HTRA1 inhibitor = inhibitors of human serine peptidase HTRA1. inhibition, % at 5.96 µM. AID 504803. hit rate 0.5% among 340,000. recombinant HTRA1, FP-rhodamine activity-based probe, fluorescence polarization. Q92743; in the data active = inhibition above about 36%;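 also: 0% = enzyme with DMSO and 100% = wells lacking enzyme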
PRMT1 inh = inhibitors of human PRMT1. Q99873. recombinant PRMT1, activity-based probe fluorescence polarization. inhibition, % at 2.79 µM. hit rate 1.3% among 370,000;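 active = inhibition above about 21% made by adding two undisclosed values, limit read from the data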
Target sequence (Q99873 whole entry, looked up): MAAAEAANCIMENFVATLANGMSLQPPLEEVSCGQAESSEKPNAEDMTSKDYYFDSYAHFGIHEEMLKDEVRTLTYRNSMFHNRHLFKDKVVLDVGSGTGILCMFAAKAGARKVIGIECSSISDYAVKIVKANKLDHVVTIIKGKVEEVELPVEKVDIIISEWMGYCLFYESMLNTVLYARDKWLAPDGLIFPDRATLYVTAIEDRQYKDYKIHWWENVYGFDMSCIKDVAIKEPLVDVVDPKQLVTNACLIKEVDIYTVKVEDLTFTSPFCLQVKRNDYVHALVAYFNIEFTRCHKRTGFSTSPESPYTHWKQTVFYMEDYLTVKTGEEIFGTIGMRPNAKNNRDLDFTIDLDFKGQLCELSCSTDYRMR
TCR-CD3 inh = blocks the human TCR-CD3 interaction; TAMRA-labeled TCR probe fluorescence, biochemical; inhibition, % at 9.4 µM; hit rate 0.37% among 360,000; in the data active = inhibition above about 19%;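 also: recombinant mutant TCR 2C K166C tagged with TAMRA read by polarization; 0% = receptor in buffer alone and 100% = receptor with positive control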
SIAE confirm = human SIAE inhibition, confirmation; shares compounds with SIAE primary; SIAE FP-Rh activity-based probe, fluorescence polarization; inhibition, % at 9.66 µM; hit rate 13% among 2,300; AID 1117263;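 active = mean inhibition of the replicates above the hit cutoff set in the primary screen, cut at about 17% in these data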;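 also: 0% = SIAE with DMSO and probe and 100% = probe without SIAE; inhibitors lower polarization as more probe stays unbound to SIAE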
The depositor's hits bear a star; / = no result shown.

SMILES	SIAE primary	ABHD4 inh	HTRA1 inhibitor	PRMT1 inh	TCR-CD3 inh	SIAE confirm
Cc1c(C(=O)N/N=C/c2ccc(-c3ccccc3[N+](=O)[O-])o2)sc(N)c1C#N	26*	22	25	16	4	6
COc1ccc(-c2cc(C3CCN(c4cc(Cl)nc(N)n4)CC3)[nH]n2)cc1	-3	-10	-27	-5	3	/
COc1ccc(NC(=O)C2CCC(C(C)(C)C)CC2)cc1S(=O)(=O)N1CCOCC1 (stereo unspecified)	11	-3	-4	3	-9	/
COc1ccc(N2CCN(C(=O)c3cccc(S(=O)(=O)N4CCc5ccccc54)c3)CC2)cc1	90*	0	-7	-5	-3	8
CCc1ccc(OC2=NS(=O)(=O)c3ccccc32)cc1	14	2	0	1	1	/
COCC1CN(CCc2ccc(F)cc2)S(=O)(=O)c2c(F)cccc2O1 (stereo unspecified)	1	-10	/	7	2	/
Cc1[nH]c2ccccc2c1/C=N/Nc1nc(Nc2ccccc2)nc(N2CCOCC2)n1	32*	12	-3	-1	7	17
CCOc1ccc2c(c1)-c1c(ssc1=S)C(C)(C)N2C(=O)CSC1=NCCS1	11	28	17	13	-6	/
CC(C)NCC(=O)NC12CC3CC(CC(C3)C1)C2	21*	-5	1	-1	-5	8
CC(=O)Nc1ccc(/C=C2/Sc3ccccc3C2=O)cc1	/	/	6	/	/	/
COc1ccc(CCN2C(=O)CC(C(N)=O)SC2=Nc2ccc(F)cc2)cc1OC (stereo unspecified)	20*	3	6	-5	2	-5
N=c1n(CCN2CCCCC2)c2ccccc2n1CC(O)c1cccc(Br)c1 (stereo unspecified)	33*	4	-2	2	0	4
CCCNC(=O)C1(C)CCCN(C(=O)c2cc(F)ccc2C)C1 (stereo unspecified)	0	3	/	-6	5	/
Oc1ccc(NC(=S)N=Nc2c(O)[nH]c3ccccc23)cc1	19*	19	14	-3	3	-6
O=C(CSc1nnc(-c2ccncc2)n1-c1ccccc1)Nc1ccc2c(c1)OCCO2	0	-5	/	6	/	/
CCn1c2ccccc2c2cc(NC(=O)c3ccccc3[N+](=O)[O-])ccc21	21*	-2	8	-1	3	10
O=C(Nc1ccccc1C(=O)NC(Cc1c[nH]c2ccccc12)C(=O)O)c1ccccc1 (stereo unspecified)	-1	2	-5	-1	0	/
O=C(Nc1ccccc1N1CCOCC1)c1cc(-c2ccncc2)nc2ccccc12	22*	7	10	-2	2	2
COc1ccc(CC(=O)c2ccc(OC)c(OC)c2)cc1	17*	-6	2	-2	0	3
CCC(Sc1nc(-c2cccc(OC)c2)c(C#N)c(=O)[nH]1)C(=O)Nc1nnc(C(C)C)s1 (stereo unspecified)	-6	-2	-13	4	-8	/
O=C(CSc1nnc(-c2cccc(F)c2)o1)NC1CCCC1	20*	1	1	4	-6	-1
OCCOCCn1c(C(CO)Nc2nc(-c3ccc(F)cc3)cs2)nc2ccccc21 (stereo unspecified)	4	-6	-6	1	-7	/
COc1ccc(-c2c(C)c3ccc(O)cc3oc2=O)cc1OC	-2	-9	-2	-4	9	/
Cc1ccc(Cn2cc(CN3CC(N4CCSCC4)CS3(=O)=O)nn2)cc1 (stereo unspecified)	-1	5	/	-4	-1	/
CCOC(=O)Cc1csc(NS(=O)(=O)c2ccc(F)cc2)n1	19*	4	5	1	0	-1
SMILES	SIAE primary	ABHD4 inh	HTRA1 inhibitor	PRMT1 inh	TCR-CD3 inh	SIAE confirm
O=C(O)c1ccc(NCc2cccs2)cc1	18*	-2	6	-1	-2	-2
COC(=O)[C@]12C[C@H](CC(=O)NCC34CC5CC(CC(C5)C3)C4)C(=O)N(Cc3ccccc3)C1=C[C@H](C(C)C)O[C@@H]2C1CC1	1	2	/	4	5	/
CCN(Cc1ccccc1)C(=O)C1CCN(CC2CC=CCC2)CC1 (stereo unspecified)	22*	4	9	-6	-6	1
CCOC(=O)c1c(C)oc2c1c(CN1CCN(CCO)CC1)c(O)c1ccccc12	6	17	2	7	6	/
CCN(CC(=O)NCc1ccc(Cl)cc1)C(=O)CCC(=O)c1ccc(F)cc1	20*	2	-4	-2	1	-2
CCc1ccc2c(CC(=O)Nc3cccc(S(=O)(=O)N4CCOCC4)c3)coc2c1	-18	-26	-50	3	0	/
CCOc1cc(-c2nc(-c3ccccc3)c(-c3cc([N+](=O)[O-])ccc3C)[nH]2)ccc1O	24*	13	10	3	-7	6
O=C(O)CC(NC(=O)/C(=C/c1ccccc1)NC(=O)c1ccccc1)c1ccccc1 (stereo unspecified)	-1	0	-4	1	6	/
O=C(NCc1nnc(SCC(=O)N2CCCC2)o1)c1ccco1	-3	-4	4	3	-5	/
CCCCNC(=O)Nc1ccccc1C(=O)Nc1ccc(OC)cc1	50*	-1	-13	1	-5	2
CCN(CC(=O)NCc1ccc(Cl)cc1)C(=O)c1cccc(S(=O)(=O)Nc2ccc(OC)cc2)c1	-6	-3	-7	0	2	/
COc1ccccc1/C=C(\NC(=O)c1ccccc1)C(=O)NCc1ccco1	4	-1	-3	-3	4	/
CCOc1ccccc1N1CC(C(=O)Nc2ccccc2N2CCOCC2)CC1=O (stereo unspecified)	0	-9	-4	-3	6	/
Cc1ccccc1NCc1ccc(O)c2ncccc12	0	14	17	5	-9	/
COc1cc(NC(=O)CCCOc2ccc(Cl)cc2Cl)c(C(=O)O)cc1OC	-1	2	-2	3	-3	/
COc1ccc(NC(=O)c2cccc(N3C(=O)c4ccc(C(=O)Nc5ccc(OC)c(O)c5)cc4C3=O)c2)cc1O	23*	20	4	3	1	5
CC1=C(C(=O)N2CCCCCC2)CC(CC(=O)NC(c2ccccc2)c2ccccc2)C(=O)N1Cc1ccccc1 (stereo unspecified)	-2	-1	/	1	0	/
CC(NC(=O)CSC1=NCCS1)c1ccccc1 (stereo unspecified)	-3	-1	5	3	3	/
CN(C)S(=O)(=O)c1cccc(C(=O)N2CCc3ccccc32)c1	5	1	-9	-2	-3	/
O=C(CCl)c1cc2c3c(c1)CC(=O)N3CCC2	1	3	-3	8	-4	/
CCOC(=O)N1CCN(C2=C(NS(=O)(=O)c3ccc(C)cc3)C(=O)c3ccccc3C2=O)CC1	20*	20	17	2	2	8
Nc1nc(SCC(=O)Nc2ccc(C(F)(F)F)cc2)[nH]c(=O)c1NC(=O)c1ccc(F)c(F)c1	-34	3	5	1	-4	/
